{"source": "ChEMBL document CHEMBL1151761", "about": "“Radiohalogenated prostate-specific membrane antigen (PSMA)-based ureas as imaging agents for prostate cancer” (J Med Chem, 2008)", "assay_type_in_all_cases": "ADME, organism-based", "key": {"[1]": {"assay": "Ratio of drug level in tumor to liver of human PSMA expressing PC3 PIP and PSMA deficient human PC3 flu cells xenografted SCID mouse at 2 uCi, iv after 2 hrs", "conditions": "in vivo", "method_in_brief": "(§1)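 Male SCID mice carried subcutaneous PSMA+ PC-3 PIP (left shoulder) and PC-3 flu (right shoulder) xenografts, 1-5 × 10^6 cells in HBSS, and were used at 3-5 mm tumor diameter. Tail-vein injection of 2 µCi radioligand; four mice per time point, killed by cervical dislocation. %ID/g from a standard dilution of the dose, decay-corrected, mean ± SD; PIP tumor:organ ratios.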"}, "[2]": {"test_system": "Urinary bladder", "assay": "Biodistribution in bladder of PSMA expressing human PC3 PIP and PSMA deficient human PC3 flu cells xenografted SCID mouse at 2 uCi, iv after 5 hrs", "conditions": "in vivo"}, "[3]": {"assay": "Ratio of drug level in tumor to lung of human PSMA expressing PC3 PIP and PSMA deficient human PC3 flu cells xenografted SCID mouse at 2 uCi, iv after 2 hrs", "conditions": "in vivo", "method_in_brief": "as §1"}, "[4]": {"test_system": "Spleen", "assay": "Biodistribution in spleen of PSMA expressing human PC3 PIP and PSMA deficient human PC3 flu cells xenografted SCID mouse at 2 uCi, iv after 60 mins", "conditions": "in vivo, 1 h"}, "[5]": {"assay": "Biodistribution in PC3 flu tumor of PSMA expressing human PC3 PIP and PSMA deficient human PC3 flu cells xenografted SCID mouse at 2 uCi, iv after 60 mins", "conditions": "in vivo, 1 h", "method_in_brief": "as §1"}, "[6]": {"test_system": "Urinary bladder", "assay": "Biodistribution in bladder of PSMA expressing human PC3 PIP and PSMA deficient human PC3 flu cells xenografted SCID mouse at 2 uCi, iv after 2 hrs", "conditions": "in vivo"}, "[7]": {"assay": "Ratio of drug level in tumor to bladder of human PSMA expressing PC3 PIP and PSMA deficient human PC3 flu cells xenografted SCID mouse at 2 uCi, iv after 2 hrs", "conditions": "in vivo", "method_in_brief": "as §1"}, "[8]": {"test_system": "Muscle tissue", "assay": "Biodistribution in muscle of PSMA expressing human PC3 PIP and PSMA deficient human PC3 flu cells xenografted SCID mouse at 2 uCi, iv after 5 hrs", "conditions": "in vivo"}, "[9]": {"test_system": "Blood", "assay": "Biodistribution in blood of PSMA expressing human PC3 PIP and PSMA deficient human PC3 flu cells xenografted SCID mouse at 2 uCi, iv after 5 hrs", "conditions": "in vivo"}, "[10]": {"test_system": "Liver", "assay": "Biodistribution in liver of PSMA expressing human PC3 PIP and PSMA deficient human PC3 flu cells xenografted SCID mouse at 2 uCi, iv after 5 hrs", "conditions": "in vivo"}, "[11]": {"assay": "Biodistribution in large intestine of PSMA expressing human PC3 PIP and PSMA deficient human PC3 flu cells xenografted SCID mouse at 2 uCi, iv after 2 hrs", "conditions": "in vivo", "method_in_brief": "as §1"}, "[12]": {"test_system": "Pancreas", "assay": "Biodistribution in pancreas of PSMA expressing human PC3 PIP and PSMA deficient human PC3 flu cells xenografted SCID mouse at 2 uCi, iv after 2 hrs", "conditions": "in vivo"}, "[13]": {"assay": "Ratio of drug level in tumor to large intestine of human PSMA expressing PC3 PIP and PSMA deficient human PC3 flu cells xenografted SCID mouse at 2 uCi, iv after 60 mins", "conditions": "in vivo, 1 h", "method_in_brief": "as §1"}, "[14]": {"assay": "Biodistribution in small intestine of PSMA expressing human PC3 PIP and PSMA deficient human PC3 flu cells xenografted SCID mouse at 2 uCi, iv after 60 mins", "conditions": "in vivo, 1 h", "method_in_brief": "as §1"}, "[15]": {"assay": "Ratio of drug level in tumor to spleen of human PSMA expressing PC3 PIP and PSMA deficient human PC3 flu cells xenografted SCID mouse at 2 uCi, iv after 30 mins", "conditions": "in vivo, 0.5 h", "method_in_brief": "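Male SCID mice carried subcutaneous xenografts: PSMA+ PC-3 PIP behind the left shoulder and PSMA− PC-3 flu behind the right, 1–5 × 10^6 cells in HBSS. Mice were used at 3–5 mm tumor diameter. 2 μCi was given by tail vein, and 4 mice per time point were killed by cervical dislocation. %ID/g came from a standard dilution of the dose, decay-corrected. Ratio is PIP tumor %ID/g to organ %ID/g.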"}, "[16]": {"assay": "Biodistribution in large intestine of PSMA expressing human PC3 PIP and PSMA deficient human PC3 flu cells xenografted SCID mouse at 2 uCi, iv after 5 hrs", "conditions": "in vivo", "method_in_brief": "as §1"}, "[17]": {"assay": "Ratio of drug level in tumor to blood of human PSMA expressing PC3 PIP and PSMA deficient human PC3 flu cells xenografted SCID mouse at 2 uCi, iv after 30 mins", "method_in_brief": "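Male SCID mice carried subcutaneous xenografts of PSMA+ PC-3 PIP cells behind the left shoulder and PSMA− PC-3 flu cells behind the right (1–5 × 10^6 cells in HBSS), used at a tumour diameter of 3–5 mm. Each mouse received 2 μCi of radioiodinated tracer via the tail vein. Tissues were harvested at each time point for %ID/g against a standard dilution of the dose, decay-corrected. Ratios are PIP tumour:organ.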"}, "[18]": {"assay": "Ratio of drug level in tumor to liver of human PSMA expressing PC3 PIP and PSMA deficient human PC3 flu cells xenografted SCID mouse at 2 uCi, iv after 60 mins", "conditions": "in vivo, 1 h", "method_in_brief": "as §1"}, "[19]": {"assay": "Ratio of drug level in tumor to lung of human PSMA expressing PC3 PIP and PSMA deficient human PC3 flu cells xenografted SCID mouse at 2 uCi, iv after 60 mins", "conditions": "in vivo, 1 h", "method_in_brief": "as §1"}, "[20]": {"assay": "Ratio of drug level in tumor to muscle of human PSMA expressing PC3 PIP and PSMA deficient human PC3 flu cells xenografted SCID mouse at 2 uCi, iv after 60 mins", "conditions": "in vivo, 1 h", "method_in_brief": "as §1"}, "[21]": {"assay": "Biodistribution in PC3 flu tumor of PSMA expressing human PC3 PIP and PSMA deficient human PC3 flu cells xenografted SCID mouse at 2 uCi, iv after 5 hrs", "conditions": "in vivo", "method_in_brief": "as §1"}, "[22]": {"test_system": "Stomach", "assay": "Biodistribution in stomach of PSMA expressing human PC3 PIP and PSMA deficient human PC3 flu cells xenografted SCID mouse at 2 uCi, iv after 5 hrs", "conditions": "in vivo"}}}
{"molecule": "O=C(O)CC[C@H](NC(=O)N[C@@H](CCCCNC(=O)c1ccc([18F])cc1)C(=O)O)C(=O)O", "values": [{"measurement": "Ratio", "setting": "[1]", "result": 0.3}, {"measurement": "Drug uptake", "setting": "[2]", "result": 5.2, "unit": "% ID/g"}, {"measurement": "Ratio", "setting": "[3]", "result": 4}, {"measurement": "Drug uptake", "setting": "[4]", "result": 7.2, "unit": "% ID/g"}, {"measurement": "Drug uptake", "setting": "[5]", "result": 0.3, "unit": "% ID/g"}, {"measurement": "Drug uptake", "setting": "[6]", "result": 11, "unit": "% ID/g"}, {"measurement": "Ratio", "setting": "[7]", "result": 0.3}, {"measurement": "Drug uptake", "setting": "[8]", "result": 0.1, "unit": "% ID/g"}, {"measurement": "Drug uptake", "setting": "[9]", "result": 0.03, "unit": "% ID/g"}, {"measurement": "Drug uptake", "setting": "[10]", "result": 1, "unit": "% ID/g"}, {"measurement": "Drug uptake", "setting": "[11]", "result": 0.2, "unit": "% ID/g"}, {"measurement": "Drug uptake", "setting": "[12]", "result": 0.15, "unit": "% ID/g"}, {"measurement": "Ratio", "setting": "[13]", "result": 13}, {"measurement": "Drug uptake", "setting": "[14]", "result": 0.6, "unit": "% ID/g"}, {"measurement": "Ratio", "setting": "[15]", "result": 0.7}, {"measurement": "Drug uptake", "setting": "[16]", "result": 0.6, "unit": "% ID/g"}, {"measurement": "Kp at 0.5 h", "setting": "[17]", "result": 3}, {"measurement": "Ratio", "setting": "[18]", "result": 1}, {"measurement": "Ratio", "setting": "[19]", "result": 13}, {"measurement": "Ratio", "setting": "[20]", "result": 13}, {"measurement": "Drug uptake", "setting": "[21]", "result": 0.1, "unit": "% ID/g"}, {"measurement": "Drug uptake", "setting": "[22]", "result": 0.04, "unit": "% ID/g"}]}
